# Legend:
# [1] = Plasma concentration in old healthy human at 4 mg/kg, iv administered as single dose 30 mins infusion measured after 24 hrs; assay type: ADME, organism-based; design: dose 4 mg/kg, route intravenous
# [2] = Cmax in healthy adult human at 6 mg/kg, iv administered as single dose 30 mins infusion; assay type: ADME, organism-based; design: dose 6 mg/kg, route intravenous; details: in vivo
# [3] = Cmax in morbidly obese adult human at 4 mg/kg, iv administered as single dose 30 mins infusion; assay type: ADME, organism-based; design: dose 4 mg/kg, route intravenous; details: in vivo
# [4] = Cmax in cancer patient with neutropenic fever at 6 mg/kg, iv administered as 30 mins infusion every 24 hrs; assay type: ADME, organism-based; design: dose 6 mg/kg, route intravenous; details: human, in vivo
# How it was run: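 First 6 mg/kg dose given over 30 min IV (q24h) to 29 neutropenic febrile adult cancer patients. Serial plasma was taken predose, at end of infusion, and at 0.5–24 h. Total concentration was measured by validated HPLC (limit of detection 1 μg/ml). Cmax is the observed peak value, reported as mean ± SD and range.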
# [5] = Volume of distribution at steady state in cancer patient with neutropenic fever at 6 mg/kg, iv administered as 30 mins infusion every 24 hrs; assay type: ADME, organism-based; design: dose 6 mg/kg, route intravenous; details: human, in vivo, read-out: Vdss
# [6] = Clearance in cancer patient with neutropenic fever at 6 mg/kg, iv administered as 30 mins infusion every 24 hrs; assay type: ADME, organism-based; design: dose 6 mg/kg, route intravenous; details: human, in vivo
# How it was run: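 29 adult oncology patients with neutropenic fever received 6 mg/kg (total body weight) as a 30-min IV infusion every 24 h. Plasma was sampled predose, at the end of infusion, and at 0.5, 1, 2, 4, 8, 12 and 24 h. Total drug was measured by validated HPLC (linear 1–100 μg/ml). Noncompartmental clearance = dose/AUC0-∞, with AUC from trapezoids plus last concentration/λz. Mean ± SD.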
# [7] = Mean residence time in cancer patient with neutropenic fever at 6 mg/kg, iv administered as 30 mins infusion every 24 hrs; assay type: ADME, organism-based; design: dose 6 mg/kg, route intravenous; details: human, in vivo
# How it was run: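 Patients with neutropenic fever; 6 mg/kg by total body weight, 30-min IV infusion every 24 h; serial plasma sampling predose to 24 h after infusion start. Total plasma drug by validated HPLC; mean residence time from noncompartmental analysis of concentration-time data.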
# [8] = Plasma protein binding in human after 0.5 hrs; assay type: ADME, cell-free; details: read-out: PPB (converted)
# How it was run: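 Neutropenic-fever oncology patients received 6 mg/kg IV daptomycin; serum was drawn 0.5, 2 and 8 h after the end of infusion. Free drug was obtained by ultrafiltration (30,000-MW cutoff) and quantified by HPLC against a saline-matrix curve of 0.25–100 μg/ml, with total plasma drug also measured. Percent bound was (total − free)/total × 100; results are given as mean ± SD.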
# [9] = Apparent volume of distribution during terminal phase in healthy human at 8 mg/kg, iv administered as 30 mins infusion every 24 hrs measured on day 7; assay type: ADME, organism-based; design: dose 8 mg/kg, route intravenous; details: in vivo
# [10] = Apparent volume of distribution during terminal phase in healthy human at 4 mg/kg, iv administered as 30 mins infusion every 24 hrs measured on day 7; assay type: ADME, organism-based; design: dose 4 mg/kg, route intravenous; details: in vivo
# [11] = Renal clearance in adult human subjects at 6 mg/kg, iv administered as single dose 30 mins infusion; assay type: ADME, organism-based, Kidney; design: dose 6 mg/kg, route intravenous; details: in vivo, read-out: CL_renal (converted)
# [12] = Renal clearance in nonobese adult human at 4 mg/kg, iv administered as single dose 30 mins infusion; assay type: ADME, organism-based, Kidney; design: dose 4 mg/kg, route intravenous; details: in vivo, read-out: CL_renal (converted)
# [13] = AUC (0 to infinity) in nonobese adult human at 4 mg/kg, iv administered as single dose 30 mins infusion; assay type: ADME, organism-based; design: time infinity, dose 4 mg/kg, route intravenous; details: plasma
# [14] = Plasma concentration in nonobese human subjects at 4 mg/kg, iv administered as single dose 30 mins infusion measured after 24 hrs; assay type: ADME, organism-based; design: dose 4 mg/kg, route intravenous
# [15] = AUC (0 to infinity) in healthy human subjects at 10 mg/kg, iv administered as 30 mins infusion every 24 hrs measured on day 4; assay type: ADME, organism-based; design: time infinity, dose 10 mg/kg, route intravenous; details: plasma
# Homo sapiens [16] = assay: AUC (0 to infinity) in healthy human subjects at 6 mg/kg, iv administered as 30 mins infusion every 24 hrs measured on day 1; assay type: ADME, organism-based, Plasma; design: time infinity, dose 6 mg/kg, route intravenous; details: in vivo
# [17] = Cmax in healthy human subjects at 12 mg/kg, iv administered as 30 mins infusion every 24 hrs measured on day 14; assay type: ADME, organism-based; design: dose 12 mg/kg, route intravenous; details: in vivo
# [18] = Cmax in healthy human subjects at 10 mg/kg, iv administered as 30 mins infusion every 24 hrs measured on day 14; assay type: ADME, organism-based; design: dose 10 mg/kg, route intravenous; details: in vivo
# [19] = Cmax in healthy human subjects at 12 mg/kg, iv administered as 30 mins infusion every 24 hrs measured on day 4; assay type: ADME, organism-based; design: dose 12 mg/kg, route intravenous; details: in vivo
# [20] = Drug excretion in nonobese human at 4 mg/kg, iv administered as single dose 30 mins infusion; assay type: ADME, organism-based; design: dose 4 mg/kg, route intravenous; details: in vivo, read-out: Drug uptake
# [21] = Volume of distribution at steady state in adult human with hepatic impairment at 6 mg/kg, iv administered as single dose 30 mins infusion; assay type: ADME, organism-based; design: dose 6 mg/kg, route intravenous; details: in vivo, read-out: Vdss
# [22] = Volume of distribution at steady state in morbidly obese adult human at 4 mg/kg, iv administered as single dose 30 mins infusion; assay type: ADME, organism-based; design: dose 4 mg/kg, route intravenous; details: in vivo, read-out: Vdss
# [23] = Volume of distribution at steady state in old healthy human at 4 mg/kg, iv administered as single dose 30 mins infusion; assay type: ADME, organism-based; design: dose 4 mg/kg, route intravenous; details: in vivo, read-out: Vdss
# [24] = Clearance in adult human subjects at 6 mg/kg, iv administered as single dose 30 mins infusion; assay type: ADME, organism-based; design: dose 6 mg/kg, route intravenous; details: in vivo
# [25] = Clearance in morbidly obese human at 4 mg/kg, iv administered as single dose 30 mins infusion; assay type: ADME, organism-based; design: dose 4 mg/kg, route intravenous; details: in vivo
# [26] = Clearance in moderately obese adult human at 4 mg/kg, iv administered as single dose 30 mins infusion; assay type: ADME, organism-based; design: dose 4 mg/kg, route intravenous; details: in vivo
# [27] = Clearance in old healthy human at 4 mg/kg, iv administered as single dose 30 mins infusion; assay type: ADME, organism-based; design: dose 4 mg/kg, route intravenous; details: in vivo
# [28] = Clearance in young healthy human at 4 mg/kg, iv administered as single dose 30 mins infusion; assay type: ADME, organism-based; design: dose 4 mg/kg, route intravenous; details: in vivo
# Homo sapiens [29] = assay: Unbound clearance in healthy human at 8 mg/kg, iv administered as 30 mins infusion every 24 hrs measured on day 14; assay type: ADME, organism-based; design: dose 8 mg/kg, route intravenous; details: in vivo
# Homo sapiens [30] = assay: Unbound clearance in healthy human at 6 mg/kg, iv administered as 30 mins infusion every 24 hrs measured on day 7; assay type: ADME, organism-based; design: dose 6 mg/kg, route intravenous; details: in vivo
# [31] = Clearance in healthy human subjects at 8 mg/kg, iv administered as 30 mins infusion every 24 hrs measured on day 1; assay type: ADME, organism-based; design: dose 8 mg/kg, route intravenous; details: in vivo
# [32] = Clearance in healthy human at 8 mg/kg, iv administered as 30 mins infusion every 24 hrs measured on day 7; assay type: ADME, organism-based; design: dose 8 mg/kg, route intravenous; details: in vivo
# [33] = Clearance in healthy human at 6 mg/kg, iv administered as 30 mins infusion every 24 hrs measured on day 1; assay type: ADME, organism-based; design: dose 6 mg/kg, route intravenous; details: in vivo
# [34] = Half life in healthy human subjects at 6 mg/kg, iv administered as 30 mins infusion every 24 hrs measured on days 1-3; assay type: ADME, organism-based; design: dose 6 mg/kg, route intravenous; details: in vivo
# [35] = Half life in healthy human subjects at 12 mg/kg, iv administered as 30 mins infusion every 24 hrs measured on day 14; assay type: ADME, organism-based; design: dose 12 mg/kg, route intravenous; details: in vivo
# [36] = Half life in healthy human subjects at 12 mg/kg, iv administered as 30 mins infusion every 24 hrs measured on day 1; assay type: ADME, organism-based; design: dose 12 mg/kg, route intravenous; details: in vivo
# [37] = Half life in healthy human subjects at 10 mg/kg, iv administered as 30 mins infusion every 24 hrs measured on day 1; assay type: ADME, organism-based; design: dose 10 mg/kg, route intravenous; details: in vivo
# [38] = Half life in healthy human subjects at 8 mg/kg, iv administered as 30 mins infusion every 24 hrs measured on day 1; assay type: ADME, organism-based; design: dose 8 mg/kg, route intravenous; details: in vivo
# [39] = Half life in healthy human at 8 mg/kg, iv administered as 30 mins infusion every 24 hrs measured on day 1; assay type: ADME, organism-based; design: dose 8 mg/kg, route intravenous; details: in vivo
# [40] = Half life in healthy human at 6 mg/kg, iv administered as 30 mins infusion every 24 hrs measured on day 1; assay type: ADME, organism-based; design: dose 6 mg/kg, route intravenous; details: in vivo
compound,measurement,setting,value
CCCCCCCCCC(=O)N[C@@H](Cc1c[nH]c2ccccc12)C(=O)N[C@H](CC(N)=O)C(=O)N[C@@H](CC(=O)O)C(=O)N[C@@H]1C(=O)NCC(=O)N[C@@H](CCCN)C(=O)N[C@@H](CC(=O)O)C(=O)N[C@H](C)C(=O)N[C@@H](CC(=O)O)C(=O)NCC(=O)N[C@H](CO)C(=O)N[C@@H]([C@H](C)CC(=O)O)C(=O)N[C@@H](CC(=O)c2ccccc2N)C(=O)O[C@@H]1C,concentration at 24 h,[1],6.38 µg/mL
same,Cmax,[2],82 µg/mL
same,Cmax,[3],67 µg/mL
same,Cmax,[4],48.9 µg/mL
same,Vd,[5],0.18 L/kg
same,clearance,[6],0.259 mL/min/kg
same,MRT,[7],11.9 h
same,fraction unbound at 0.5 h,[8],0.058
same,Vd,[9],0.092 L/kg
same,Vd,[10],0.096 L/kg
same,CL renal at 0.5 h,[11],0.0453 mL/min/kg
same,CL renal at 0.5 h,[12],0.139 mL/min/kg
same,AUC(0-inf),[13],322 µg·h/mL
same,concentration at 24 h,[14],3.39 µg/mL
same,AUC(0-inf),[15],1040 µg·h/mL
same,AUC,Homo sapiens [16],729.8 µg·h/mL
same,Cmax,[17],182 µg/mL
same,Cmax,[18],139 µg/mL
same,Cmax,[19],184 µg/mL
same,dose excreted at 0.5 h,[20],48.6%
same,Vd,[21],0.08 L/kg
same,Vd,[22],0.18 L/kg
same,Vd,[23],0.15 L/kg
same,clearance,[24],0.109 mL/min/kg
same,clearance,[25],0.118 mL/min/kg
same,clearance,[26],0.271 mL/min/kg
same,clearance,[27],0.164 mL/min/kg
same,clearance,[28],0.252 mL/min/kg
same,CL,Homo sapiens [29],0.745 mL/min/kg
same,CL,Homo sapiens [30],0.997 mL/min/kg
same,clearance,[31],0.168 mL/min/kg
same,clearance,[32],0.118 mL/min/kg
same,clearance,[33],0.143 mL/min/kg
same,half-life,[34],7.6 h
same,half-life,[35],7.9 h
same,half-life,[36],7.8 h
same,half-life,[37],8.4 h
same,half-life,[38],7.3 h
same,half-life,[39],9.6 h
same,half-life,[40],7.8 h

# — ChEMBL document CHEMBL1649119, “Daptomycin pharmacokinetics in adult oncology patients with neutropenic fever” (Antimicrob Agents Chemother, 2009)
